Assay results reported in PMC4227885 (Science translational medicine, 2013).
Read-outs that look alike come from different tables or passages of the source. One block for each compound: values may come before it.

What was measured:
[1] = target: human cytochrome bc1 (derived from HEK-293 cells) (Homo sapiens, UniProt P00156); assay: Inhibition of human cytochrome bc1 activity; assay type: biochemical
[2] = tested on: P. yoelii in CD1 Swiss mice; settings: for ED90: P. yoelii, 4-day test, oral, PEG400 vehicle
[3] = tested on: P. berghei ookinete; assay: In vitro ookinete assay; assay type: cell-based; settings: read-out: IC50 ookinete production
[4] = target: P. falciparum cytochrome bc1 (Plasmodium falciparum, UniProt Q02768); assay type: biochemical; settings: read-out: IC50, nM P. falciparum cytochrome bc1; P. falciparum mitochondria
[5] = tested on: P. falciparum strains (D6, 3D7, Dd2, W2, recent isolates from SE Asia, TM90-C2B); assay type: cell-based, Plasmodium falciparum; settings: atovaquone-resistant clinical isolate TM90-C2B
[6] = tested on: P. berghei oocyst formation in Anopheles stephensi mosquitoes; assay: Oocyst formation after membrane feeding of drug-spiked infected blood; assay type: in vivo
In short: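 Mouse blood infected with GFP-expressing P. berghei was mixed with the test compound and placed at once in membrane feeders at 39 °C. It was offered to about 75 overnight-starved mosquitoes. After 7 days, fluorescent oocysts on dissected midguts were counted by semi-automated image capture and analysis. DMSO was the negative control.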

[7] = tested on: murine bone marrow derived hematopoietic progenitors (CFU-GM, BFUE, CFU-GEMM); assay type: cell-based
[8] = tested on: transgenic P. falciparum clone D10yDHOD; assay: Susceptibility of transgenic clone expressing yeast DHOD; assay type: cell-based, Plasmodium falciparum
[9] = tested on: J774 mouse macrophages; assay type: cell-based
[10] = target: hERG (human-Ether-a-go-go-Related Gene) channel (Homo sapiens, UniProt Q12809); assay type: cell-based
[11] = tested on: human foreskin fibroblasts (HFF); assay type: cell-based
[12] = tested on: major cytochrome P450 enzymes; assay: Cytochrome P450 inhibition; assay type: in vitro ADME; settings: at concentrations needed for efficacy
[13] = tested on: 100 neurotransmitter receptors, peptide receptors, ion channels, reuptake sites, and enzymes
[14] = tested on: P. vivax clinical isolates; assay: Ex vivo susceptibility of clinical field isolates, modified WHO microtest; assay type: cell-based, Plasmodium vivax; settings: read-out: median EC50, Papua, Indonesia
In short: (§1)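 Isolates were taken from patients attending malaria clinics in southern Papua, Indonesia, and tested ex vivo by a modified WHO microtest. Median IC50 was reported separately for each species. Comparisons used the Wilcoxon rank sum test.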

[15] = tested on: P. cynomolgi liver schizonts; assay: In vitro liver stage assay in primary rhesus hepatocytes; assay type: cell-based; settings: read-out: IC50 liver schizonts, 6-day incubation
[16] = tested on: P. berghei (luciferase) sporozoite infections of BALB/c mice; assay: In vivo liver stage, sporozoite infection with bioluminescence imaging; settings: per os one hour post infection
In short: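 BALB/c mice (5 per group) were infected with luciferase-expressing P. berghei sporozoites. One hour later they received a single dose of test compound by gavage; untreated mice served as controls. For bioluminescence imaging at 44 h and on days 6 and 13, mice were injected with D-luciferin and anesthetized, tracking liver and blood stages.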

[17] = tested on: exoerythrocytic stages of P. berghei; assay: In vitro liver stage assay, luciferase sporozoites on HEPG2 hepatoma cells; assay type: cell-based; settings: read-out: EC50, luciferase expression, 44 h post infection
In short: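 Luciferase-expressing P. berghei sporozoites were added to HepG2 hepatoma monolayers and allowed to infect for 1 h. A dilution series of the test compound was then added and plates were incubated at 37 °C. Luciferase was read 44 h post infection. EC50 came from a nonlinear logistic dose-response fit.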

[18] = tested on: P. falciparum (NF54) gametocytes (Stage I-II); assay: Inhibition of early stage gametocyte development; assay type: cell-based; settings: three days exposure of Stage I-II gametocytes
[19] = Pharmacokinetics in mice, intravenous and oral; assay type: in vivo, mouse; settings: 0.3 mg/kg oral in PEG400
In short: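 Non-fasted male Swiss outbred mice were used. The IV dose was 0.1 mg/kg, formulated in mouse plasma and given via the tail vein. The oral dose was 0.3 mg/kg by gavage, as a solution in undiluted PEG400.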

[20] = tested on: P. falciparum strain 3D7 oocyst formation; assay: Standard membrane feeding assay; assay type: in vivo
[21] = tested on: late stage IV - V P. falciparum gametocytes; assay: Late stage gametocyte viability, high content imaging; assay type: cell-based; settings: read-out: IC50 stage IV-V gametocyte viability
[22] = Metabolic stability in liver microsomes; assay type: in vitro ADME; settings: in vitro incubation with liver microsomes, multiple species
[23] = tested on: 5-strain Ames bacterial assay; assay type: cell-based
[24] = tested on: P. berghei oocysts in Anopheles stephensi; assay: In vivo transmission blocking, mosquitoes fed on treated infected mice; settings: for inhibition at 10 mg/kg: read-out: inhibition of oocyst production
In short: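 Mice at about 3% P. berghei parasitemia received a single oral dose of test compound (0.1–10 mg/kg) or vehicle. Female Anopheles stephensi fed on the mice 1 h after treatment. Midguts were dissected on day 10 post infection and examined for oocysts. Dihydroartemisinin and primaquine (10 mg/kg) were positive controls.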

[25] = Aqueous solubility, kinetic and thermodynamic methods; assay type: physicochemical
In short: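 Kinetic method: DMSO stock diluted into various media. Thermodynamic method: equilibrium solubility with physiologically relevant media and incubation time.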

[26] = tested on: P. falciparum; assay: In vitro parasite reduction ratio; assay type: cell-based
[27] = tested on: two rat cell lines; settings: read-out: IC50 level, ATP levels; either of two rat cell lines, galactose medium
[28] = tested on: P. berghei infected ICR mice; assay: Thompson test, blood stage efficacy; assay type: in vivo
[29] = tested on: P. falciparum; assay: Immuno-deficient; assay type: in vivo
In short: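 NOD-scid IL2Rγnull-type immunodeficient mice were engrafted with human erythrocytes and infected with P. falciparum. The test compound was given orally daily for 4 consecutive days as a non-optimized suspension, not in PEG400 (3 vehicle mice, 11 treated). Parasitemia was measured by FACS, with Giemsa smears at 48 h. Blood levels were followed over 23 h after the first dose. ED90 was taken at day 7 versus vehicle. AUCED90 was estimated graphically from AUC0→23h versus log10 day-7 parasitemia for each mouse.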

[30] = tested on: P. falciparum clinical isolates; assay: Ex vivo susceptibility of clinical field isolates, modified WHO microtest; assay type: cell-based, Plasmodium falciparum; settings: read-out: median EC50, Papua, Indonesia
In short: as §1

[31] = tested on: P. falciparum strains (D6, Dd2, TM90-C2B, V1/S); assay: In vitro isobolar testing with proguanil, fixed combination ratios; assay type: cell-based; settings: isobolar testing against 4 strains
[32] = tested on: P. falciparum strain 3D7 oocyst formation; settings: comparable SMFA; cited from earlier work

hERG (human-Ether-a-go-go-Related Gene) channel, sequence (Q12809 whole entry): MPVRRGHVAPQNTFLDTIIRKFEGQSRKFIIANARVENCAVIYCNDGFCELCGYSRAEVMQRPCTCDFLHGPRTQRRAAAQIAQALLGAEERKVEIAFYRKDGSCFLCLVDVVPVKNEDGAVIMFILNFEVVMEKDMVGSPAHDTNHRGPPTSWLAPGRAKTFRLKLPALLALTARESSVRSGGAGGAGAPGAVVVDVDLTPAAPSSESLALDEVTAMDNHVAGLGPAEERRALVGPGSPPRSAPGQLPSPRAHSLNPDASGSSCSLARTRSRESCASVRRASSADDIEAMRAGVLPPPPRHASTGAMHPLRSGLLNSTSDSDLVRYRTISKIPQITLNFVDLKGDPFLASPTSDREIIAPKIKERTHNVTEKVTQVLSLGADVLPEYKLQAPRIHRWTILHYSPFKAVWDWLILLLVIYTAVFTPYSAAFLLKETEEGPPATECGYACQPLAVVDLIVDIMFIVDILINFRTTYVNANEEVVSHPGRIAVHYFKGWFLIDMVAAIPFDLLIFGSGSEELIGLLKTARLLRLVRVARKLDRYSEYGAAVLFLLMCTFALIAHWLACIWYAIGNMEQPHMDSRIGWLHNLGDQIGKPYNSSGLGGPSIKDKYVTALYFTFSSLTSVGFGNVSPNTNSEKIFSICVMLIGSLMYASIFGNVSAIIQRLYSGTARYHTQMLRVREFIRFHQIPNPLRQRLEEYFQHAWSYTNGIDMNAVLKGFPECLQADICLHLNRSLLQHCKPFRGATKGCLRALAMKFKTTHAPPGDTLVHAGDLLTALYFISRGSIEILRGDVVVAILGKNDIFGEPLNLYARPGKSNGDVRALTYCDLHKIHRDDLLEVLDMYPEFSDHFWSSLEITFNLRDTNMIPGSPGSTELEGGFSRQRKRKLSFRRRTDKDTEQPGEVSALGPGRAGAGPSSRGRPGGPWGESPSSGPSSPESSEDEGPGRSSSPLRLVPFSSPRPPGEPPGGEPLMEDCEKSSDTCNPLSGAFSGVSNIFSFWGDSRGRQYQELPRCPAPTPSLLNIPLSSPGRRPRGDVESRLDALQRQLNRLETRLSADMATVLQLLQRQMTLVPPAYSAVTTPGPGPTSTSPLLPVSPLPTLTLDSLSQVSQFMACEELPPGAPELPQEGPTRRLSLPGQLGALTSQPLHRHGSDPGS
P. falciparum cytochrome bc1, sequence (Q02768 whole entry): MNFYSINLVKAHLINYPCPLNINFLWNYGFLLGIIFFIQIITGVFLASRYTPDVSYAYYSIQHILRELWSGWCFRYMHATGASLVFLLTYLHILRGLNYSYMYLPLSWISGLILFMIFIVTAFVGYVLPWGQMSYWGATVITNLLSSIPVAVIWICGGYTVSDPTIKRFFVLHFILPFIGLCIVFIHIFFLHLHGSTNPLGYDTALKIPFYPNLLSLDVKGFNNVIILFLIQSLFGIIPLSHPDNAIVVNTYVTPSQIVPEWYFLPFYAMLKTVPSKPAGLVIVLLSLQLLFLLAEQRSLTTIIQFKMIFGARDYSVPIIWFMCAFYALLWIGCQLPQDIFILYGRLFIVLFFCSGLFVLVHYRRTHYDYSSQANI

Structure (SMILES): O=C1C(O)=C([C@H]2CC[C@H](c3ccc(Cl)cc3)CC2)C(=O)c2ccccc21 [Atovaquone, reference compound]
IC50 [1]: 460 nM | ED90 [2]: 0.04 mg/kg/day | IC50 ([3]; Plasmodium berghei, 24 h): 67 nM

IC50 ([1]; read-out: IC50 human cytochrome bc1, enzyme derived from HEK cells): 1990 nM
Structure (SMILES): Cc1[nH]c2ccccc2c(=O)c1-c1ccc(Oc2ccc(OC(F)(F)F)cc2)cc1 [ELQ-271]

Structure (SMILES): COc1cc2[nH]c(C)c(-c3ccc(Oc4ccc(OC(F)(F)F)cc4)cc3)c(=O)c2cc1Cl [ELQ-300]
IC50 [4]: 0.58 nM | cross-resistance with atovaquone in TM90-C2B [5]: 1.3 fold | reduction of oocyst burden in mosquito midguts ([6]; 10 nM): 19.2% | reduction of the total oocyst count relative to controls ([6]; blood containing 100 nM): 99.4% | oocyst formation ([6]; blood containing 1 μM drug): no oocysts formed | IC50 [7]: > 10000 nM | sensitivity of D10yDHOD transfectants [8]: insensitive | IC50 ([1]; read-out: IC50, nM human cytochrome bc1, derived from HEK-293 cells): > 10000 nM | IC50 [9]: > 10000 nM | IC50 [10]: > 11000 nM | IC50 [11]: > 10000 nM | inhibition of the major cytochrome P450 enzymes [12]: did not inhibit | inhibition in screen of 100 targets [13]: did not observe any significant inhibition | non-recrudescence dose relative to atovaquone ([2]; P. yoelii murine model): 30 times lower | ED90 [2]: 0.15 mg/kg/day | AUCED90 ([2]; mouse, in vivo): 1.4 μg·h/mL/day | drug exposure (AUC0-24 h) in peripheral blood at the ED90 ([2]; mouse, in vivo, po): 1400 ng·h/mL | EC50 [14]: 17.9 nM | IC50 [15]: ~100 nM | single dose that completely blocked infection [16]: ≥ 0.03 mg/kg | EC50 [17]: 1.02 nM | lowest exposure preventing gametocyte development to Stage IV [18]: ≤ 0.1 µM | Tmax [19]: approximately 7.5 h | oral bioavailability [19]: approximately 100% | concentration that completely blocked oocyst formation ([20]; one of two independent studies): ≥ 10 nM | reduction in oocyst formation ([20]; the other study, 10 nM): 95.9% | IC50 ([21]; 72 hr): 71.9 nM | stability to metabolic degradation by cytochrome P450 enzymes [22]: highly stable | mutagenic potential [23]: lacks mutagenic potential | dose that completely prevented transmission (oocyst development) ([24]; single oral dose, feeding one hour after treatment): ≥ 0.1 mg/kg | aqueous solubility [25]: low aqueous solubility | time required to kill >99.9% of parasites ([26]; 10x EC50 concentration): ≈ 100 h | speed of action ([26]; exposure up to 120 hr): slow-acting | IC50 [27]: > 100000 nM | curative blood stage dose ([28]; Thompson or Peter's tests): 1 mg/kg | fifty percent effective dose (ED50) ([28]; Thompson test, P. berghei, ICR mice): 0.016 mg/kg/day | dose that reduced parasitemia by 90% at day 7 (ED90) ([29]; SCID mice, oral daily for four days, suspension formulation): 5.9 mg/kg/day | estimated exposure at the ED90 dose (AUCED90) ([29]; SCID mouse model, blood): 1.1 μg·h/mL/day | EC50 [30]: 14.9 nM | interaction with proguanil [31]: strong pharmacological synergism | IC50 ([3]; first 24 h of development, GFP endpoint): 56 nM

Structure (SMILES): C[C@H]1Cc2c([nH]c3cc(Cl)c(F)cc23)[C@@]2(N1)C(=O)Nc1ccc(Cl)cc12 [NITD609]
concentration required to completely inhibit oocyst formation [32]: 500 nM

Structure (SMILES): C[C@H]1[C@@H](O)O[C@@H]2O[C@@]3(C)CC[C@H]4[C@H](C)CC[C@@H]1[C@@]24OO3 [dihydroartemisinin]
inhibition at 10 mg/kg [24]: 63.7%

Structure (SMILES): COc1cc(NC(C)CCCN)c2ncccc2c1 (stereo not shown) [primaquine]
inhibition at 10 mg/kg [24]: 95.4%

Structure (SMILES): COc1ccc(C[C@H](N)C(=O)N[C@H]2[C@@H](O)[C@H](n3cnc4c(N(C)C)ncnc43)O[C@@H]2CO)cc1 [puromycin, reference compound]
IC50 ([21]; Plasmodium falciparum, 72 h): 75.3 nM
